Measured values taken from ChEMBL document CHEMBL1141075, “4-Oxo-4,7-dihydrothieno[2,3-b]pyridines as non-nucleoside inhibitors of human cytomegalovirus and related herpesvirus polymerases” (J Med Chem, 2005).

Columns and labels:
[1] = test system: HFF; assay: Antiviral activity against Varicella-Zoster virus (Webster strain) grown on human foreskin fibroblast cells determined by vedduction in plaque formation upon incubation at 37 degrees C with the compound dissolved in DMSO until plaque were formed; assay type: functional, cell-based
Method in brief: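 Monolayers of human foreskin fibroblasts were infected with about 50 PFU per well for 1 h at 37 °C. The inoculum was then replaced with DMEM containing 10% FBS, 0.8% carboxymethyl cellulose and diluted compound from 200-fold DMSO stocks. Plates were incubated at 37 °C until plaques formed. Plaques were counted microscopically or after 0.1% crystal violet staining. IC50 came from linear regression of % inhibition versus untreated controls.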

[2] = Toxicity on uninfected human foreskin fibroblast cells determined in microscopic evaluation and quantitative neutral red dye uptake assay; assay type: cell-based; conditions: uninfected human foreskin fibroblast (HFF) cells
Method in brief: (§1)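 Uninfected cells were seeded as subconfluent monolayers and exposed to compound for 3 days. Viability was judged both by microscopic inspection and by quantitative neutral red dye uptake, giving CC50.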

[3] = test system: Vero; assay: Antiviral activity against herpes simplex virus type 1 (KOS strain) grown on human foreskin fibroblast cells determined by vedduction in plaque formation upon incubation at 37 degrees C with the compound dissolved in DMSO until plaque were formed; assay type: functional, cell-based
Method in brief: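 HSV-1 KOS, about 50 PFU per well, was adsorbed for 1 h at 37 °C. The inoculum was then replaced with drug dilutions from 200-fold DMSO stocks in DMEM containing 10% FBS and 0.8% carboxymethyl cellulose. Cultures were kept at 37 °C until plaques appeared. Plaques were counted microscopically or by crystal violet staining (0.1% in 20% ethanol). IC50 came from linear regression of % inhibition relative to the uninhibited control.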

[4] = molecular target: T1, DNA polymerase alpha catalytic subunit (Homo sapiens, UniProt P09884); assay: Inhibition of human alpha DNA polymerase (95 uL) activity in a solution containg […] HEPES (pH 7.5) upon incubation for 12 minutes at 26 degrees C with the compound dissolved in DMSO
T1 sequence (P09884 whole entry): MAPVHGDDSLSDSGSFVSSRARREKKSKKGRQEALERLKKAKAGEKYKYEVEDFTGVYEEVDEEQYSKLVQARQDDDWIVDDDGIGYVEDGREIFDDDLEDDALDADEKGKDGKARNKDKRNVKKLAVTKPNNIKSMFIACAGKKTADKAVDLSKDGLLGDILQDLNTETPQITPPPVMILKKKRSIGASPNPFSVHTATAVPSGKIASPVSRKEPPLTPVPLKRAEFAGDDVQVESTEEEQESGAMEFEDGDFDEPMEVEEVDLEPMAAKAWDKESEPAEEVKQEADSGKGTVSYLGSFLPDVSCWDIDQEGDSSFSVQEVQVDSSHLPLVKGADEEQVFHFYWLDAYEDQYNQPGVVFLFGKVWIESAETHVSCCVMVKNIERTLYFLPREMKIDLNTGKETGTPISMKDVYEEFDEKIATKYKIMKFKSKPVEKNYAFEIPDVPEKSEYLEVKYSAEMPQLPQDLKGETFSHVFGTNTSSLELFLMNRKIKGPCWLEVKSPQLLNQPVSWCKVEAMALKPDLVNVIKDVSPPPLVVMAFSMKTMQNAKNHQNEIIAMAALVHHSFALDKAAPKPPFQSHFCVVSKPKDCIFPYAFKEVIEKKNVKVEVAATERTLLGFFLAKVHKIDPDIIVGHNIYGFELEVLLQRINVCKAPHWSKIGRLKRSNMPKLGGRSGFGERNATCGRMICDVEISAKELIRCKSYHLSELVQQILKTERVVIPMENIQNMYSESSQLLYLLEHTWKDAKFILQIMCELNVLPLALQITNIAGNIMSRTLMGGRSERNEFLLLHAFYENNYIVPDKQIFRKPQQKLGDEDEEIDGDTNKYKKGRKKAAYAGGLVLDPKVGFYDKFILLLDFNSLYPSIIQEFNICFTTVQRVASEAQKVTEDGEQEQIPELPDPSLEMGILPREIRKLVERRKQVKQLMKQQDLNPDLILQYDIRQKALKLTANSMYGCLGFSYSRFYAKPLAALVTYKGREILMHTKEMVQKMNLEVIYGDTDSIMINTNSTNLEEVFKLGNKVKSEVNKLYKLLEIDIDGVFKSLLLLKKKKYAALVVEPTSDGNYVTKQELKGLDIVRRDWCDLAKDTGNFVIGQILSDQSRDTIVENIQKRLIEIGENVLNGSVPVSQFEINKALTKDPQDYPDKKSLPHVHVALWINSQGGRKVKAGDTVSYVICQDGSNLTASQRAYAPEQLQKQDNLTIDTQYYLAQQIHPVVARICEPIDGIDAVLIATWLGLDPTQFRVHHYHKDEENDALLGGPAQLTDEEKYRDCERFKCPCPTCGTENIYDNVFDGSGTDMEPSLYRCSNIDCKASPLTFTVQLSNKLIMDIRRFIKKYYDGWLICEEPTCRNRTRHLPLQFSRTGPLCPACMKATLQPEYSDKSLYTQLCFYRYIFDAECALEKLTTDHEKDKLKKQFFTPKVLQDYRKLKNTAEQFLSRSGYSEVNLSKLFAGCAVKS

[5] = molecular target: T2, DNA polymerase catalytic subunit (Herpes simplex virus (type 1 / strain 17), UniProt P04293); assay: Inhibition of herpes simplex virus type 1 DNA polymerase (95 uL) activity in a solution containing […] HEPES (pH 7.5), incubation for 12 minutes at 26 degrees C; design: species or system Human alphaherpesvirus 1
T2 sequence (P04293 whole entry): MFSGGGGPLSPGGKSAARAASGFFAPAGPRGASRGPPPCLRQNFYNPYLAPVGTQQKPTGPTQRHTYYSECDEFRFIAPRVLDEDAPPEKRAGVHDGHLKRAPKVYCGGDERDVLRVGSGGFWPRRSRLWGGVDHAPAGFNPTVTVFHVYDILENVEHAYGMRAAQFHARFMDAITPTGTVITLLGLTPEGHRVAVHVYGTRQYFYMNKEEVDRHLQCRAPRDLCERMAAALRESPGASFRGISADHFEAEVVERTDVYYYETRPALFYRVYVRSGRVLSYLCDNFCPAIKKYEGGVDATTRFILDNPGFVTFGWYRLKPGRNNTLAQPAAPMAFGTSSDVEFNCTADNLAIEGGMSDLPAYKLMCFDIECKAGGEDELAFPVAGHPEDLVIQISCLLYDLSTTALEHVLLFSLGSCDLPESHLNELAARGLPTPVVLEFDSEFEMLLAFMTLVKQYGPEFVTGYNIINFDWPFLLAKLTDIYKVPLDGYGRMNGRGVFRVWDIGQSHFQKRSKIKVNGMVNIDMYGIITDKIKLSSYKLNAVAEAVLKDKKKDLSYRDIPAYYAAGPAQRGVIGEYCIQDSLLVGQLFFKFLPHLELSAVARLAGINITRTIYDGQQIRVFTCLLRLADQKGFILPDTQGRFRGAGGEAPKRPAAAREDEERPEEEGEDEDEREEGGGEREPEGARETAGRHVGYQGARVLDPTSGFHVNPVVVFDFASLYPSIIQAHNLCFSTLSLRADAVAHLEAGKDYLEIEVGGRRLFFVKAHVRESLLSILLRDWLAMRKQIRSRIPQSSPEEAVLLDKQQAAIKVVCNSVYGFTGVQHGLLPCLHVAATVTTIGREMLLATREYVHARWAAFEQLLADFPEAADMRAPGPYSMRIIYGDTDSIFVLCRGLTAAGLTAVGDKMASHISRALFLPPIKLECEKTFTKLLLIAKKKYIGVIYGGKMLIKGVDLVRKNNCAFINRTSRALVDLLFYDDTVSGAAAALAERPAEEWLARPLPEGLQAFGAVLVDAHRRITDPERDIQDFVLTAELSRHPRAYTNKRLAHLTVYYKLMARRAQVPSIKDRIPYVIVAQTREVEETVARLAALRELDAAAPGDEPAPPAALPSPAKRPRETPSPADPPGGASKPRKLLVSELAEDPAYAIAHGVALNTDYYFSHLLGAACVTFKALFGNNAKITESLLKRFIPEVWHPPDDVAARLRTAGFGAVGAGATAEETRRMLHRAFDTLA

[6] = Toxicity on uninfected African green monkey kidney cells determined in microscopic evaluation and quantitative neutral red dye uptake assay; assay type: cell-based; conditions: chlorocebus sabaeus, uninfected African green monkey kidney (Vero) cells; method in brief: as §1
[7] = test system: HFF; assay: Antiviral activity against human cytomegalovirus (Davis strain) grown on human foreskin fibroblast cells determined by reduction in plaque formation upon incubation at 37 degrees C with the compound dissolved in DMSO; assay type: functional, cell-based
[8] = test system: Vero; assay: cells; conditions: Chlorocebus sabaeus, 1 h
[9] = test system: Vero; assay: cells; conditions: Chlorocebus sabaeus, 1 h; remark: listed apart in the source
[10] = test system: Vero; assay: cells; conditions: Chlorocebus sabaeus, 1 h; remark: listed apart in the source
[11] = test system: Vero; assay: cells; conditions: Chlorocebus sabaeus, 1 h; remark: listed apart in the source
[12] = test system: Vero; assay: cells; conditions: Chlorocebus sabaeus, 1 h; remark: listed apart in the source
[13] = test system: Vero; assay: cells; conditions: Chlorocebus sabaeus, 1 h; remark: listed apart in the source
[14] = test system: Vero; assay: cells; conditions: Chlorocebus sabaeus, 1 h; remark: listed apart in the source
[15] = test system: Vero; assay: cells; conditions: Chlorocebus sabaeus, 1 h; remark: listed apart in the source
[16] = test system: Vero; assay: cells; conditions: Chlorocebus sabaeus, 1 h; remark: listed apart in the source
[17] = test system: HFF; assay: Antiviral activity against human cytomegalovirus Ad169 (WT) plaque forming unit grown on Human foreskin fibroblast cells upon incubation for 1 hour at 37 degrees C with compound dissolved in DMSO; assay type: functional, cell-based
Method in brief: (§2)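 Plaque reduction: about 50 PFU added per well of a 24-well dish of the appropriate cells, 1 h at 37 °C, then the inoculum was replaced by drug-containing DMEM with 10% FBS and 0.8% carboxymethyl cellulose. DMSO stocks were 200-fold. Plates were held at 37 °C until plaques formed. Plaques were counted microscopically or after crystal violet stain. Percent inhibition was taken against the uninhibited control, with IC50 by linear regression.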

[18] = test system: HFF; assay: Antiviral activity against human cytomegalovirus Ad169 (V823A) plaque forming unit grown on Human foreskin fibroblast cells upon incubation for 1 hour at 37 degrees C with compound dissolved in DMSO; assay type: functional, cell-based; method in brief: as §2

SMILES | IC50 [1] | CC50 [2] | IC50 [3] | IC50 [4] | IC50 [5] | CC50 [6] | IC50 [7] | IC50 [8] | IC50 [9] | IC50 [10] | IC50 [11] | IC50 [12] | IC50 [13] | IC50 [14] | IC50 [15] | IC50 [16] | IC50 [17] | IC50 [18]
Cn1cc(C(=O)NCc2ccc(Cl)cc2)c(=O)c2cc(CCCO)sc21 | 0.09 µM | > 100 µM | 3 µM | > 40 µM | 0.5 µM | > 100 µM | 0.6 µM | – | – | – | – | – | – | – | – | – | – | –
Nc1nc2c(ncn2COCCO)c(=O)[nH]1 [ACYCLOVIR] | – | > 100 µM | – | – | – | > 100 µM | – | 2.4 µM | > 10 µM | 2.8 µM | 4.4 µM | > 10 µM | 5.4 µM | > 10 µM | 3.5 µM | > 10 µM | – | –
Nc1nc2c(ncn2COC(CO)CO)c(=O)[nH]1 [GANCICLOVIR] | – | > 100 µM | – | – | – | > 100 µM | – | – | – | – | – | – | – | – | – | – | 0.8 µM | 0.8 µM
